ChEMBL document CHEMBL3045116, “Synthesis and biological evaluation of 2-(5-substituted-1-((diethylamino)methyl)-2-oxoindolin-3-ylidene)-N-substituted-hydrazinecarbothioamides” (Med Chem Res, 2013)

Columns and labels:
CCRF-CEM = assay: Cytotoxicity against Homo sapiens (human) CEM cells assessed as growth inhibition after 72 hr by coulter counter analysis; type: functional, cell-based
Outline: (§1)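 Cells in growth medium were allowed to proliferate with variable compound amounts at 37 °C in a humidified CO2 atmosphere. Incubation ran 48 h for L1210, 72 h for CEM and 96 h for HeLa. Cells were then counted with a Coulter counter.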

L1210 = assay: Cytotoxicity against Mus musculus (mouse) L1210 cells assessed as growth inhibition after 48 hr by coulter counter analysis; type: functional, cell-based; conditions: L1210, 48 h; outline: as §1
[1] = Inhibition of beta lactamase assessed as increase in time taken for iodine decolorization relative to control; design: concentration or dose not given beside the values; conditions: concentration not given here
[2] = Inhibition of beta lactamase assessed as time for decolorization of iodine (reference value: 79.5 secs)
Felid alphaherpesvirus 1 = assay: Antiviral activity against Felid herpesvirus 1 infected cat CRFK cells assessed as reduction of virus-induced cytopathic effect after 3 days by colorimetric formazan-based MTS assay; type: functional, organism-based; conditions: Felid alphaherpesvirus 1, CRFK, 72 h
Outline: (§2)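 Cells grown to confluency in 96-well plates ([…], Vero for lines 9–10) were infected with 100 CCID50 of virus, and serial compound dilutions were added at infection. Plates were incubated at 37 °C for 3 days, until complete CPE appeared in untreated virus controls.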

[3] = test system: Feline infectious peritonitis virus; assay: Antiviral activity against Feline Infectious peritonitis virus infected cat CRFK cells assessed as reduction of virus-induced cytopathic effect after 3 days by colorimetric formazan-based MTS assay; type: functional, organism-based; conditions: Alphacoronavirus 1, CRFK, 72 h
Outline: (§3)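 Confluent cell monolayers were infected with 100 CCID50 of virus, and serial dilutions of compound were added at the time of infection.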

[4] = Cytotoxicity against Felis catus (cat) CRFK cells assessed as change in cellular morphology; type: cell-based; conditions: CRFK cells
Outline: (§4)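 Uninfected cells were exposed to compound in parallel with the antiviral cultures. The read-out is the minimum cytotoxic concentration that causes a microscopically detectable alteration of normal cell morphology.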

Human alphaherpesvirus 1 = assay: Antiviral activity against acyclovir-resistant thymidine kinase negative Human herpesvirus 1 strain KOS infected human HEL cells assessed as reduction of virus-induced cytopathic effect after 3 days by colorimetric formazan-based MTS assay; type: functional, organism-based; conditions: Human alphaherpesvirus 1, KOS, 72 h; outline: as §3
[5] = test system: Vesicular stomatitis virus; assay: Antiviral activity against Vesicular stomatitis virus infected human HEL cells assessed as reduction of virus-induced cytopathic effect after 3 days by colorimetric formazan-based MTS assay; type: functional, organism-based; conditions: 72 h; outline: as §3
Vaccinia virus = assay: Antiviral activity against Vaccinia virus infected human HEL cells assessed as reduction of virus-induced cytopathic effect after 3 days by colorimetric formazan-based MTS assay; type: functional, organism-based; conditions: Orthopoxvirus vaccinia, 72 h; outline: as §3
Human alphaherpesvirus 2 = assay: Antiviral activity against Human herpesvirus 2 strain G infected human HEL cells assessed as reduction of virus-induced cytopathic effect after 3 days by colorimetric formazan-based MTS assay; type: functional, organism-based; conditions: Human alphaherpesvirus 2, strain G, 72 h; outline: as §3
[6] = Cytotoxicity against Homo sapiens (human) HEL cells assessed as change in cellular morphology; type: cell-based
Candida albicans = assay: Antifungal activity against Candida albicans assessed as growth inhibition at 50 ug/ml by cup-plate method (reference value: 8 to 10 mm); type: functional; conditions: read-out: DIZ
Aspergillus niger = assay: Antifungal activity against Aspergillus niger assessed as growth inhibition at 50 ug/ml by cup-plate method (reference value: 8 to 10 mm); type: functional; conditions: read-out: DIZ
Salmonella typhi = assay: Antibacterial activity against Salmonella enterica subsp. enterica serovar Typhi assessed as growth inhibition at 50 ug/ml by cup-plate method (reference value: 8 to 10 mm); type: functional; conditions: read-out: DIZ
Proteus vulgaris = assay: Antibacterial activity against Proteus vulgaris assessed as growth inhibition at 50 ug/ml by cup-plate method (reference value: 8 to 10 mm); type: functional; conditions: read-out: DIZ
Escherichia coli = assay: Antibacterial activity against Escherichia coli assessed as growth inhibition at 50 ug/ml by cup-plate method (reference value: 8 to 10 mm); type: functional; conditions: read-out: DIZ
Bacillus subtilis = assay: Antibacterial activity against Bacillus subtilis assessed as growth inhibition at 50 ug/ml by cup-plate method (reference value: 8 to 10 mm); type: functional; conditions: read-out: DIZ
Klebsiella pneumoniae = assay: Antibacterial activity against Klebsiella pneumoniae assessed as growth inhibition at 50 ug/ml by cup-plate method (reference value: 8 to 10 mm); type: functional; conditions: read-out: DIZ
Staphylococcus aureus = assay: Antibacterial activity against Staphylococcus aureus assessed as growth inhibition at 50 ug/ml by cup-plate method (reference value: 8 to 10 mm); type: functional; conditions: read-out: DIZ
Influenza B virus = assay: Antiviral activity against Influenza B virus infected in MDCK cells assessed as reduction of virus-induced cytopathic effect after 3 days by colorimetric formazan-based MTS assay; type: functional, organism-based; conditions: 72 h; outline: as §3
Influenza A virus H3N2 = assay: Antiviral activity against Influenza A virus H3N2 infected MDCK cells assessed as reduction of virus-induced cytopathic effect after 3 days by colorimetric formazan-based MTS assay; type: functional, organism-based; conditions: 72 h; outline: as §3
Influenza A virus = assay: Antiviral activity against Unidentified Influenza A virus (H1N1) infected MDCK cells assessed as reduction of virus-induced cytopathic effect after 3 days by colorimetric formazan-based MTS assay; type: functional, organism-based; conditions: 72 h; outline: as §3
[7] = (§5) Cytotoxicity against MDCK cells assessed as change in cellular morphology; type: cell-based, Canis lupus familiaris; conditions: dog, MDCK cells; outline: as §4
Coxsackievirus B4 [8] = assay: Antiviral activity against Human coxsackievirus B4 infected African green monkey Vero cells assessed as reduction of virus-induced cytopathic effect after 3 days by colorimetric formazan-based MTS assay; type: functional, organism-based; conditions: Enterovirus B, 72 h; outline: as §3
Respirovirus muris = assay: Antiviral activity against Sendai virus infected African green monkey Vero cells assessed as reduction of virus-induced cytopathic effect after 3 days by colorimetric formazan-based MTS assay; type: functional, organism-based; conditions: 72 h
[9] = test system: Mammalian orthoreovirus 1; assay: Antiviral activity against Mammalian orthoreovirus 1 infected African green monkey Vero cells assessed as reduction of virus-induced cytopathic effect after 3 days by colorimetric formazan-based MTS assay; type: functional, organism-based; conditions: Mammalian orthoreovirus 1, Vero, 72 h; outline: as §2
Human respirovirus 3 = assay: Antiviral activity against Human parainfluenza virus 3 infected African green monkey Vero cells assessed as reduction of virus-induced cytopathic effect after 3 days by colorimetric formazan-based MTS assay; type: functional, organism-based; conditions: Human respirovirus 3, Vero, 72 h; outline: as §2
[10] = Cytotoxicity against Chlorocebus aethiops (African green monkey) Vero cells assessed as change in cellular morphology; type: cell-based; conditions: chlorocebus sabaeus
[11] = test system: Respiratory syncytial virus; assay: Antiviral activity against Respiratory syncytial virus infected human HeLa cells assessed as reduction of virus-induced cytopathic effect after 3 days by colorimetric formazan-based MTS assay; type: functional, organism-based; conditions: 72 h; outline: as §3
[12] = test system: Vesicular stomatitis virus; assay: Antiviral activity against Vesicular stomatitis virus infected human HeLa cells assessed as reduction of virus-induced cytopathic effect after 3 days by colorimetric formazan-based MTS assay; type: functional, organism-based; conditions: 72 h; outline: as §3
Coxsackievirus B4 [13] = assay: Antiviral activity against Human coxsackievirus B4 infected human HeLa cells assessed as reduction of virus-induced cytopathic effect after 3 days by colorimetric formazan-based MTS assay; type: functional, organism-based; conditions: Enterovirus B, 72 h; outline: as §3
[14] = (§6) Cytotoxicity against Homo sapiens (human) HeLa cells assessed as change in cellular morphology; type: cell-based; conditions: HeLa cells; outline: as §4
MDCK = assay: as §5; type: cell-based, Canis lupus familiaris; conditions: dog, mdck; outline: as §4
Punta Toro virus = assay: Antiviral activity against Punta Toro virus infected in African green monkey Vero cells assessed as reduction of virus-induced cytopathic effect after 3 days by colorimetric formazan-based MTS assay; type: functional, organism-based; conditions: 72 h; outline: as §3
HeLa = assay: as §6; type: cell-based; conditions: hela; outline: as §4

`N[C@@H](Cc1ccc(N(CCCl)CCCl)cc1)C(=O)O` gave an IC50 (CCRF-CEM) of 2.2 µM and an IC50 (L1210) of 3.2 µM.

`O=C(O)[C@H]1/C(=C/CO)O[C@@H]2CC(=O)N21` gave an inhibition [1] of 67% and a TIME [2] of 0.0668 h.

In the case of `Nc1nc2c(ncn2COC(CO)CO)c(=O)[nH]1` [GANCICLOVIR], the EC50 (Felid alphaherpesvirus 1) is reported as 7.3 µM, the EC50 [3] is reported as > 100 µM and the CC50 [4] is reported as > 100 µM. For the same compound, the EC50 (Human alphaherpesvirus 1) was ≥ 20 µM, the EC50 [5] was > 100 µM and the EC50 (Vaccinia virus) was > 100 µM. The EC50 (Human alphaherpesvirus 2) was 0.07 µM and the MCC [6] was > 100 µM.

`OC(Cn1cncn1)(Cn1cncn1)c1ccc(F)cc1F` [FLUCONAZOLE] gave a zone of inhibition at 50 µg/mL (Candida albicans) of 31 mm and a zone of inhibition at 50 µg/mL (Aspergillus niger) of 31 mm.

With `CC1COc2c(N3CCN(C)CC3)c(F)cc3c(=O)c(C(=O)O)cn1c23` (stereo not drawn) [OFLOXACIN] the zone of inhibition at 50 µg/mL (Salmonella typhi) was 31 mm, the zone of inhibition at 50 µg/mL (Proteus vulgaris) was 31 mm and the zone of inhibition at 50 µg/mL (Escherichia coli) was 31 mm. The zone of inhibition at 50 µg/mL (Bacillus subtilis) was 31 mm, the zone of inhibition at 50 µg/mL (Klebsiella pneumoniae) was 31 mm and the zone of inhibition at 50 µg/mL (Staphylococcus aureus) was 31 mm.

For `NC(=O)c1ncn([C@@H]2O[C@H](CO)[C@@H](O)[C@H]2O)n1` [RIBAVIRIN], the EC50 (Influenza B virus) was 8.4 µM, the EC50 (Influenza A virus H3N2) was 6.8 µM and the EC50 (Influenza A virus) was 11.5 µM. The MCC [7] was ≥ 100 µM, the EC50 (Coxsackievirus B4 [8]) was > 250 µM and the EC50 (Respirovirus muris) was > 250 µM. The EC50 [9] was > 250 µM, the EC50 (Human respirovirus 3) was 50 µM and the MCC [10] was > 250 µM. It also gave an EC50 [11] of 4.6 µM, an EC50 [12] of 12.1 µM and an EC50 (Coxsackievirus B4 [13]) of 28.5 µM. For the same compound, the CC50 [14] was > 250 µM and the MCC [14] was > 250 µM.

In the case of `NC12CC3CC(CC(C3)C1)C2` [AMANTADINE], the EC50 (Influenza B virus) is reported as > 500 µM, the EC50 (Influenza A virus H3N2) is reported as 1.5 µM and the EC50 (Influenza A virus) is reported as 65.5 µM. The MCC [7] was > 500 µM and the CC50 (MDCK) was > 500 µM.

In the case of `Nc1ncnc2c1ncn2C[C@H](O)CO` [(S)-DHPA], the EC50 (Punta Toro virus) is reported as > 250 µM, the EC50 (Coxsackievirus B4 [8]) is reported as > 250 µM and the EC50 (Respirovirus muris) is reported as > 250 µM. The MCC [10] was > 250 µM, the EC50 [11] was > 250 µM and the EC50 [12] was > 250 µM. The EC50 (Coxsackievirus B4 [13]) was > 250 µM, the MCC [14] was > 250 µM and the CC50 (HeLa) was > 250 µM.
